Measurements pooled from the literature.
Lines come from different studies, so protocols differ.
Target: Serine/threonine-protein kinase MRCK beta (CDC42BPB, Homo sapiens, UniProt Q9Y5S2)

Compound | test | conditions | quantity | result
Cc1cnc(NC2CCOCC2)nc1-n1cnc(C(=O)NC(CN)c2cc(F)cc(Cl)c2)c1 (centres unmarked) | enzyme activity, inhibitor, radiometric | 1 µM | remaining activity | 59%
CNC(=O)c1cc(Oc2ccc(NC(=O)Nc3ccc(Cl)c(C(F)(F)F)c3)cc2)ccn1 | enzyme activity, inhibitor | 0.3 µM | inhibition | 12%
Cc1noc([C@H]2C[C@@H](c3ccc(C(F)(F)F)cc3)CN(C(=O)N3CCS(=O)(=O)C3)C2)n1 | cell-free assay, competition with immobilised ligand | 1 µM | remaining binding | 100%
O=C(Nc1cnn(-c2csc(C(=O)NC3COC3)c2)c1)Nc1ccccc1Cl | enzyme activity, inhibitor | 5 µM | remaining activity | 97.1%
CC/C(=N\NC(=O)NCc1cccc(O)c1)c1ccc(O)c(C)c1O | enzyme activity, inhibitor | 0.1 µM | inhibition | 84.3%
CCCOc1ccc(OC)c(F)c1C(=O)c1ccc(C(=O)N[C@@H]2CNC[C@H]2NC(=O)c2ccc3[nH]ncc3c2)cc1 | enzyme activity, inhibitor | 0.1 µM | remaining activity | 34%
Cc1ccc(Nc2nccc(N(C)c3ccc4c(C)n(C)nc4c3)n2)cc1S(N)(=O)=O | enzyme activity, inhibitor | 0.3 µM | inhibition | 9%
O=C(NC[C@@H]1[C@H]2CN(C(=O)OCc3cc(C(F)(F)F)cc(C(F)(F)F)c3)C[C@@H]12)c1ccc2[nH]nnc2c1 | cell-free assay, competition with immobilised ligand | 1 µM | remaining binding | 100%
O=C1c2ccccc2-c2n[nH]c3cccc1c23 | enzyme activity, inhibitor | 0.5 µM | activity vs control | 97.2%
Cc1cc(NC(=O)c2cccc3cc(-c4cccc5[nH]nc(N)c45)ccc23)ccc1F | enzyme activity, inhibitor | 0.1 µM | activity vs control | 100%
CC(C)(C)c1nc(-c2cccc(NS(=O)(=O)c3c(F)cccc3F)c2F)c(-c2ccnc(N)n2)s1 | enzyme activity, inhibitor, radiometric | 1 µM | remaining activity | 98%
Cc1ccc(NC(=O)c2ccc(C)c(C(F)(F)F)c2)cc1C#Cc1nn(C2CCC(O)CC2)c2ncnc(N)c12 (centres unmarked) | cell-free assay | 10 µM | remaining signal | 87%
O=c1c2ccccc2[nH]c(=S)n1CCN1CCC(=C(c2ccc(F)cc2)c2ccc(F)cc2)CC1 | enzyme activity, inhibitor | 0.5 µM | remaining activity | 106%
CN1CCN(c2cnc3c(C4CCN(C(=O)c5ccc(OC(F)(F)F)cc5N)CC4)ncnc3c2)CC1 | cell-free assay, competition with immobilised ligand | 1 µM | remaining binding | 100%
Cc1ccc(C(=O)Nc2ccc(CN3CCN(C)CC3)c(C(F)(F)F)c2)cc1C#Cc1cnc2cccnn12 | enzyme activity, inhibitor | 23.5 nM | remaining activity | 95%
CN(c1ccnc(CNc2nc(Nc3ccc4c(c3)CC(=O)N4)ncc2C(F)(F)F)n1)S(C)(=O)=O | cell-free assay, competition with immobilised ligand | 1 µM | remaining binding | 100%
CCN(CC)CCNC(=O)c1c(C)[nH]c(/C=C2\C(=O)Nc3ccc(F)cc32)c1C | enzyme activity, inhibitor | 0.3 µM | inhibition | 8%
COc1cc2ncnc(Nc3ccc(Oc4ccccc4)c(C)c3C)c2cc1OC | enzyme activity, inhibitor | 1 µM | inhibition | 2%
COc1cccc(CNC(=O)c2nc3scc(COCc4ccc(C(=O)O)cc4)c3c(=O)[nH]2)c1 | cell-free assay, competition with immobilised ligand | 1 µM | remaining binding | 99.5%
CCCCNc1ncc2c(-c3ccc(F)cc3)nn(C[C@H]3CC[C@H](N)CC3)c2n1 | target engagement in cells, inhibitor, chemoproteomics | 20 mM | inhibition | 3.6%
CCOC(=O)c1cc2cc(-c3cc(C(=O)NCc4ccc(C(=O)O)cc4)nn3C)ccc2[nH]1 | cell-free assay, competition with immobilised ligand | 0.1 µM | remaining binding | 88%
N#CCCc1ccc2c(c1)-c1[nH]c3ccc([N+](=O)[O-])cc3c1CC(=O)N2 | cell-free assay | 0.5 µM | remaining signal | 54.1%
CNCc1ccccc1-c1csc([C@H](C)Nc2nc(C)nc3cc(OC)c(OC)cc23)c1 | cell-free assay, competition with immobilised ligand | 1 µM | remaining binding | 100%
COc1cccc2c(NCc3ccccc3)nc(-n3c(N)nc4ccccc43)nc12 | target engagement in cells, inhibitor, chemoproteomics | 20 mM | inhibition | -1.3%
CN([C@@H]1CCc2c(CC(=O)O)c3cc(S(C)(=O)=O)ccc3n2C1)S(=O)(=O)c1ccc(F)cc1 | cell-free assay, competition with immobilised ligand | 1 µM | remaining binding | 100%
CCN(CC)CCNC(=O)c1c(C)[nH]c(/C=C2\C(=O)Nc3ccc(Cl)cc32)c1C | enzyme activity, inhibitor | 0.5 µM | remaining activity | 96.1%
